# Laboratory results published in paper PMC4400215 (Antiviral therapy, 2014).
# “And” between values parts separate entries of the source, which are not always exact repeats. Equal entries are not always repeated. Where two headings read alike, the source gives them in different places.
# Tests used:
# HCV [1] = conditions: monotherapy, doses of 200 and 500 mg/day; cited from earlier work
# HCV genotype 1 [2] = assay type: in vivo, Hepatitis C virus; conditions: 14 days
# Procedure, shortened: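 Reanalysed phase 1 data. Chronically infected patients were randomised 8:2 to oral test compound or placebo for 14 days, and placebo recipients were excluded. HCV RNA was measured in blood drawn at 0, 2, 4, 6, 8, 12, 16, 24, 26, 28, 30, 48 and 52 h, on days 6 and 8 pre- and post-dose, and on day 13.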
# HCV [3] = assay: Varying effectiveness; assay type: in vivo, Hepatitis C virus; conditions: VE model
# Procedure, shortened: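 Standard viral kinetic model with constant target cells, fitted to log10 viral load only, without PK data. Effectiveness = Dose/(ED50+Dose)·(1−e^(−kt)), where Dose is the total daily amount. Population mixed-effects fit by maximum likelihood. Per-patient effectiveness was averaged over days 0–2 and 0–14, then over each cohort. First-phase decline = −log10(1−ε).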
# [4] = Two-compartment population PK model fitted to danoprevir plasma concentrations; assay type: in vivo, patients
# HCV [5] = conditions: 200 mg tid, multiscale model; cited from earlier work
# HCV [6] = assay: PK/VK model fitted to HCV RNA kinetics during danoprevir monotherapy; assay type: in vivo, Hepatitis C virus; conditions: for minimal effectiveness: at Cmin
# HCV genotype 1 [7] = conditions: cited from earlier work
# HCV [8] = conditions: in combination with mericitabine, 14 days, no viral breakthrough; cited from earlier work
# [9] = Cohort 5: 300 mg bid, non-responder
# [10] = PK/VK model, Cohort 1: 100 mg bid, TN
# [11] = PK/VK model, Cohort 2: 100 mg tid, TN
# [12] = PK/VK model, Cohort 3: 200 mg bid, TN
# [13] = PK/VK model, Cohort 4: 200 mg tid, TN
# [14] = PK/VK model, Cohort 5: 300 mg bid, non-responder
# [15] = after first intake, 100 mg bid dose
structure (smiles),measurement,setting,value
COc1ccc2c(O[C@@H]3C[C@H]4C(=O)N[C@]5(C(=O)O)C[C@H]5/C=C\CCCCC[C@H](NC(=O)OC5CCCC5)C(=O)N4C3)cc(-c3csc(NC(C)C)n3)nc2c1 [ciluprevir],δ (second phase decline),HCV [1],0.22 to 0.36 day⁻¹
CC(C)(C)OC(=O)N[C@H]1CCCCC/C=C\[C@@H]2C[C@@]2(C(=O)NS(=O)(=O)C2CC2)NC(=O)[C@@H]2C[C@@H](OC(=O)N3Cc4cccc(F)c4C3)CN2C1=O [danoprevir],Total viral decline (median),"HCV genotype 1 [2]; Cohort 1: 100 mg bid, treatment-naïve",2.0 Log10 IU/mL
same,Total viral decline (median),"HCV genotype 1 [2]; Cohort 2: 100 mg tid, TN",2.7 Log10 IU/mL
same,Total viral decline (median),"HCV genotype 1 [2]; Cohort 4: 200 mg tid, TN",3.9 Log10 IU/mL
same,Total viral decline (median),HCV genotype 1 [2]; [9],2.7 Log10 IU/mL
same,Average effectiveness over the first 2 days of dosing ε2,"HCV [3]; Cohort 1: 100 mg bid, TN",0.973
same,Average effectiveness over the full 14-day dosing period ε14,"HCV [3]; Cohort 1: 100 mg bid, TN",0.976
same,"Predicted first-phase log decline, i.e. −log10(1−ε2)","HCV [3]; Cohort 1: 100 mg bid, TN",1.57 log10
same,Average effectiveness over the first 2 days of dosing ε2,"HCV [3]; Cohort 2: 100 mg tid, TN",0.982
same,Average effectiveness over the full 14-day dosing period ε14,"HCV [3]; Cohort 2: 100 mg tid, TN",0.984
same,"Predicted first-phase log decline, i.e. −log10(1−ε2)","HCV [3]; Cohort 2: 100 mg tid, TN",1.74 log10
same,Average effectiveness over the first 2 days of dosing ε2,"HCV [3]; Cohort 3: 200 mg bid, TN",0.985
same,Average effectiveness over the full 14-day dosing period ε14,"HCV [3]; Cohort 3: 200 mg bid, TN",0.988
same,"Predicted first-phase log decline, i.e. −log10(1−ε2)","HCV [3]; Cohort 3: 200 mg bid, TN",1.82 log10
same,Average effectiveness over the first 2 days of dosing ε2,"HCV [3]; Cohort 4: 200 mg tid, TN",0.990
same,Average effectiveness over the full 14-day dosing period ε14,"HCV [3]; Cohort 4: 200 mg tid, TN",0.992
same,"Predicted first-phase log decline, i.e. −log10(1−ε2)","HCV [3]; Cohort 4: 200 mg tid, TN",2.00 log10
same,Average effectiveness over the first 2 days of dosing ε2,HCV [3]; [9],0.990
same,Average effectiveness over the full 14-day dosing period ε14,HCV [3]; [9],0.992
same,"Predicted first-phase log decline, i.e. −log10(1−ε2)",HCV [3]; [9],2.00 log10
same,ED50 (daily dose leading to 50% of the maximal effectiveness),HCV [3]; estimate±standard error,4.85 ± 1.4 mg/day
same,k (rate constant for effectiveness increase),HCV [3]; estimate±standard error,29.1 ± 13.0 day⁻¹ and 29.1 ± 13 day⁻¹
same,δ (loss rate of infected cells),HCV [3]; estimate±standard error,0.184 ± 0.03 day⁻¹
same,final population effectiveness,HCV [3]; highest dose given to treatment-naïve patients (cohort 4),0.992
same,final population effectiveness,HCV [3]; lowest dose (cohort 1),0.976
same,Cmax,"[4]; human, plasma, oral",2.67 to 589 ng/mL
same,Vd/F,"[4]; human, plasma, oral",2100 ± 360 L
same,k el,"[4]; human, plasma, oral",0.000283 s⁻¹
same,k21 (backward rate constant between compartments),"[4]; population estimate±standard error, all cohorts",0.81 h⁻¹ and 0.81 ± 0.17 h⁻¹
same,Tlag (post-dose lag-time),"[4]; population estimate±standard error, all cohorts, oral",0.50 h and 0.50 ± 0.057 h
same,Tk0 (time over which danoprevir is absorbed),"[4]; population estimate±standard error, all cohorts, zero-order absorption",0.58 h and 0.58 ± 0.13 h
same,effectiveness in blocking intracellular replication,HCV [5],99.2%
same,enhancement of viral RNA degradation,HCV [5],about 5 fold
same,mean effectiveness on viral secretion,HCV [5],56%
same,final effectiveness in blocking viral production,HCV [6]; 200 mg tid,99.4%
same,Average effectiveness over the first 2 days of dosing ε2,HCV [6]; [10],0.946
same,Average effectiveness over the full 14-day dosing period ε14,HCV [6]; [10],0.95 and 0.953
same,"Predicted first-phase log decline, i.e. −log10(1−ε2)",HCV [6]; [10],1.27 log10
same,Average effectiveness over the first 2 days of dosing ε2,HCV [6]; [11],0.981
same,Average effectiveness over the full 14-day dosing period ε14,HCV [6]; [11],0.990
same,"Predicted first-phase log decline, i.e. −log10(1−ε2)",HCV [6]; [11],1.72 log10
same,Average effectiveness over the first 2 days of dosing ε2,HCV [6]; [12],0.966
same,Average effectiveness over the full 14-day dosing period ε14,HCV [6]; [12],0.974
same,"Predicted first-phase log decline, i.e. −log10(1−ε2)",HCV [6]; [12],1.47 log10
same,Average effectiveness over the first 2 days of dosing ε2,HCV [6]; [13],0.985
same,Average effectiveness over the full 14-day dosing period ε14,HCV [6]; [13],0.994
same,"Predicted first-phase log decline, i.e. −log10(1−ε2)",HCV [6]; [13],1.83 log10
same,Average effectiveness over the first 2 days of dosing ε2,HCV [6]; [14],0.974
same,Average effectiveness over the full 14-day dosing period ε14,HCV [6]; [14],0.982
same,"Predicted first-phase log decline, i.e. −log10(1−ε2)",HCV [6]; [14],1.58 log10
same,minimal effectiveness,"HCV [6]; PK/VK model, cohort 1 (lowest dose)",0.706
same,minimal effectiveness,"HCV [6]; PK/VK model, cohort 4 (highest dose)",0.877
same,EC50 (plasma concentration at which effectiveness is 0.5 times its maximum),"HCV [6]; PK/VK model, in vivo, h=1, population estimate±standard error",0.0082 ± 0.0024 ng/mL
same,"δ (loss rate of infected cells, slope of second phase decline)","HCV [6]; PK/VK model, population estimate±standard error, all cohorts",0.18 day⁻¹ and 0.18 ± 0.024 day⁻¹
same,time to reach 95% of final effectiveness,HCV [6]; [15],≤ 30 min
same,time to reach 99% of final effectiveness,HCV [6]; [15],≤ 36 min
same,patients showing a rapid second phase (δ > 0.3 d^−1),HCV [6]; all cohorts,30%
same,time to reach 99% of the final effectiveness,"HCV [6]; model prediction, all doses",less than 1 hr
same,cure rates,"HCV genotype 1 [7]; genotype 1, with IFN and ribavirin, boosted with ritonavir",up to 93%
same,cure rates,"HCV genotype 1 [7]; patients infected with genotype 1, in combination with IFN and ribavirin",up to 85%
same,viral RNA decline,HCV [8],5 logs
